ChEMBL document CHEMBL1156517, “Targeting thyroid hormone receptor-beta agonists to the liver reduces cholesterol and triglycerides and improves the therapeutic index” (Proc Natl Acad Sci U S A, 2007)

Key:
[1] = Drug excretion in bile duct-canulated Sprague-Dawley rat bile at 10 mg/kg, iv; format: ADME, organism-based; design: dose 10 mg/kg, route intravenous; conditions: read-out: Activity
How it was run: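 Naïve and bile duct-cannulated SD rats (n = 3 per group) received 10 mg/kg i.v. Compound levels were measured in the collected bile and in plasma.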

[2] = AUC (0 to 24 hrs) in Sprague-Dawley rat at 5 mg/kg, iv; format: ADME, organism-based; design: time < 24 hr, dose 5 mg/kg, route intravenous; conditions: plasma
How it was run: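 Male SD rats received MB07344 at 5 mg/kg i.v. Pharmacokinetic parameters, including AUC over 0–24 h, were derived from the temporal plasma concentration profile of MB07344.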

Hepatocyte = assay: Cmax per10'6 cells in Sprague-Dawley rat hepatocytes at 10 uM; format: ADME, Liver; design: dose 10 uM
How it was run: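 Freshly isolated rat hepatocytes were incubated with compound. Intracellular levels of the active phosphonate were followed over time and expressed per 10⁶ cells, giving Cmax and tmax.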

[3] = Clearance in Sprague-Dawley rat at 5 mg/kg, iv; format: ADME, organism-based; design: dose 5 mg/kg, route intravenous; conditions: in vivo
How it was run: (§1)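 Male SD rats received a 5 mg/kg i.v. dose. Parameters were derived from the plasma concentration–time profile of the parent and its active metabolite.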

[4] = Inhibition of CYP3A in Sprague-Dawley rat liver microsome at 10 uM; format: ADME; conditions: microsomes
[5] = target: Thyroid hormone receptor alpha (Homo sapiens, UniProt P10827); assay: Displacement of [125I]T3 from recombinant thyroid hormone receptor alpha expressed in sf9 cells by scintillation proximity assay
Sequence of Thyroid hormone receptor alpha (P10827 whole entry): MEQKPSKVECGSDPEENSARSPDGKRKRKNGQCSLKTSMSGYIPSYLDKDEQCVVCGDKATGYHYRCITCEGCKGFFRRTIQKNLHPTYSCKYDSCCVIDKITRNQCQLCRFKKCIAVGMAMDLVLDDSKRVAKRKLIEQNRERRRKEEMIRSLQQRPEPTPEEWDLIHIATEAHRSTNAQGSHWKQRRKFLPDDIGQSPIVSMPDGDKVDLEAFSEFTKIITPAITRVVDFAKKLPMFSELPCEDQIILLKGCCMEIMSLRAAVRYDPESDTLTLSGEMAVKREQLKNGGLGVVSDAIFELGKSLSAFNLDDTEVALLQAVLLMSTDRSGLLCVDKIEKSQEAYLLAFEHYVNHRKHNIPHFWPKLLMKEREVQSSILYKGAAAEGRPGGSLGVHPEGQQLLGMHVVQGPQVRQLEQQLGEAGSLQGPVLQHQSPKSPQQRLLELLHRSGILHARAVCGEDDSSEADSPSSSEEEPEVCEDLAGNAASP

[6] = AUC (0 to 24 hrs) in bile-diverted Sprague-Dawley rat at 10 mg/kg, iv; format: ADME, organism-based; design: time < 24 hr, dose 10 mg/kg, route intravenous; conditions: plasma
How it was run: (§2)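 Male SD rats, naïve or bile duct-cannulated (n = 3 per group), given MB07344 at 10 mg/kg i.v. MB07344 measured in plasma and in collected bile. AUC over 0–24 h taken from the plasma concentration–time profile.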

[7] = Cmax in Sprague-Dawley rat at 5 mg/kg, iv; format: ADME, organism-based; design: dose 5 mg/kg, route intravenous; conditions: in vivo; how it was run: as §1
[8] = Drug excretion in Sprague-Dawley rat feces at 2 mg/kg, iv after 96 hrs; format: ADME, organism-based; design: dose 2 mg/kg, route intravenous; conditions: faeces, read-out: Activity
How it was run: (§3)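 Mass balance used male SD rats (n = 6) given [³H]-labelled compound (2 mg/kg, 45.5 mCi/mmol) as an i.v. bolus. Cumulative radioactivity in urine, wash and feces was monitored at 0, 12, 24, 48, 72 and 96 h.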

[9] = target: Thyroid hormone receptor beta (Homo sapiens, UniProt P10828); assay: Displacement of [125I]T3 from recombinant thyroid hormone receptor beta expressed in sf9 cells by scintillation proximity assay
Sequence of Thyroid hormone receptor beta (P10828 whole entry): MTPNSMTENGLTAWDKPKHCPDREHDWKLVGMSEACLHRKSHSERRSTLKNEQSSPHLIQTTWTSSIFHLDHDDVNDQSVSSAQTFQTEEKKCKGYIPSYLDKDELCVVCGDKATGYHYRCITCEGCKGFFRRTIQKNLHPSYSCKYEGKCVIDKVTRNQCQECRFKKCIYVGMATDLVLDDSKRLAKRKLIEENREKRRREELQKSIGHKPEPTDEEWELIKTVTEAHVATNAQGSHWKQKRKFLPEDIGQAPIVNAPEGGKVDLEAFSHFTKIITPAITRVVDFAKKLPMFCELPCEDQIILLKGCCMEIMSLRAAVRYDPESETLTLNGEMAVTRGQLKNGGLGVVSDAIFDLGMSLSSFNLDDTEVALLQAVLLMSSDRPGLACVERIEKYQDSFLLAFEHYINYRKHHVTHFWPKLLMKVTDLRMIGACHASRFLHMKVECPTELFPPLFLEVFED

[10] = AUC (0 to 24 hrs) in Sprague-Dawley rat at 10 mg/kg, iv; format: ADME, organism-based; design: time < 24 hr, dose 10 mg/kg, route intravenous; conditions: plasma; how it was run: as §2
[11] = Drug excretion in Sprague-Dawley rat urine at 2 mg/kg, iv after 96 hrs; format: ADME, organism-based; design: dose 2 mg/kg, route intravenous; conditions: read-out: Activity; how it was run: as §3
[12] = Half life in Sprague-Dawley rat at 5 mg/kg, iv; format: ADME, organism-based; design: dose 5 mg/kg, route intravenous; conditions: in vivo
How it was run: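 Male SD rats given a single 5 mg/kg i.v. dose. Half-life derived from the plasma concentration–time profile of the parent compound.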

[13] = Volume of distribution in Sprague-Dawley rat at 5 mg/kg, iv; format: ADME, organism-based; design: dose 5 mg/kg, route intravenous; conditions: in vivo

Cc1cc(OCP(=O)(O)O)cc(C)c1Cc1ccc(O)c(C(C)C)c1 [MB07344]
dose excreted [1]: 50% | AUC(0-t) at 24 h [2]: 16600 ng·h/mL | Cmax (Hepatocyte): 1.77 nmol | clearance [3]: 4.67 mL/min/kg | Activity [4]: Not Active | Ki [5]: 35.2 nM | AUC(0-t) at 24 h [6]: 48100 ng·h/mL | Cmax [7]: 40400 ng/mL | dose excreted at 96 h [8]: 98% | Ki [9]: 2.17 nM | AUC(0-t) at 24 h [10]: 35100 ng·h/mL | dose excreted at 96 h [11]: 2% | half-life [12]: 1.27 h | Vd [13]: 0.39 L/kg
